Results: ChEMBL document CHEMBL4321879, “Novel Class of Colony-Stimulating Factor 1 Receptor Kinase Inhibitors Based on an o-Aminopyridyl Alkynyl Scaffold as Potential Treatment for Inflammatory Disorders” (J Med Chem, 2020)

biological target: Macrophage colony-stimulating factor 1 receptor (Homo sapiens, UniProt P07333); assay: Inhibition of recombinant CSF1R (unknown origin) using poly (Glu, Tyr)4:1 as substrate measured after 1 hr by ELISA; details: not given
Sequence (P07333 whole entry): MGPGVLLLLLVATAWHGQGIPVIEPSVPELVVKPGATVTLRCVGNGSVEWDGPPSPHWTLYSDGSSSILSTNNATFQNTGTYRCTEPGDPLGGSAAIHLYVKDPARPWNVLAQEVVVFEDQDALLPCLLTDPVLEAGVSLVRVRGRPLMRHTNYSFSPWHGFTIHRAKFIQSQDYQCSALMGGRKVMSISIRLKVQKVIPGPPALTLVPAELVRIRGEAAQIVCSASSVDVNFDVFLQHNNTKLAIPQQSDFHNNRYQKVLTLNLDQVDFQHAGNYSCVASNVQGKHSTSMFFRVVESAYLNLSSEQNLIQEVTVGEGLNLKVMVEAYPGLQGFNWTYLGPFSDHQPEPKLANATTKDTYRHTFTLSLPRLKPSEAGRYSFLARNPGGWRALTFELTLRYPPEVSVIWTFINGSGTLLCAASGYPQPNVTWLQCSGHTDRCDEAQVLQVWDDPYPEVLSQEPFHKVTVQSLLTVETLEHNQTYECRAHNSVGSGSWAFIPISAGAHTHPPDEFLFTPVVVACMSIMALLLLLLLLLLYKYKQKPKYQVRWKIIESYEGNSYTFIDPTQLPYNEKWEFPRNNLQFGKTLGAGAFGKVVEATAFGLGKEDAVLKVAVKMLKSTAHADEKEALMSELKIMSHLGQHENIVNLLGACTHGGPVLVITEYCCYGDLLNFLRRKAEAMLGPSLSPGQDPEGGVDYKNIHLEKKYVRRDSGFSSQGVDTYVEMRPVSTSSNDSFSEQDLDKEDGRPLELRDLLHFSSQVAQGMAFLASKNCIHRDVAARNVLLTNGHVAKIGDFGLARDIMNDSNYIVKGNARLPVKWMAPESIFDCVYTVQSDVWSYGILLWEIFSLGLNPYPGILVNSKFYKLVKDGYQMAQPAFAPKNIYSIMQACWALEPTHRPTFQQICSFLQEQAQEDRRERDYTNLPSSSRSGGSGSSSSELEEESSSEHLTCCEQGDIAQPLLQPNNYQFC

| SMILES | IC50 [nM] |
| --- | --- |
| COc1cc(NC(=O)c2ccc(C)c(C#Cc3cccnc3)c2)cc(OC)c1 | 219 |
| COc1cccc(NC(=O)c2ccc(C)c(C#Cc3cc(-c4cnn(C)c4)cnc3N)c2)c1 | 1.4 |
| Cc1ccc(C(=O)Nc2ccc(CN3CCN(C)CC3)c(C(F)(F)F)c2)cc1C#Cc1cncc2ccccc12 | 46 |
| COc1cc(NC(=O)c2ccc(C)c(C#Cc3cncc4ccccc34)c2)cc(OC)c1 | 23.4 |
| COc1cc(NC(=O)c2ccc(F)c(C#Cc3cc(-c4cnn(C)c4)cnc3N)c2)cc(OC)c1 | 160 |
| COc1cc(NC(=O)c2ccc(C)c(C#Cc3cc(Cl)cnc3N)c2)cc(OC)c1 | 16.6 |
| COc1cc(NC(=O)c2ccc(C)c(C#Cc3cc(C(N)=O)cnc3N)c2)cc(OC)c1 | 3.5 |
| Cc1cc(C(=O)Nc2ccc(Cl)cc2)ccc1C#Cc1cc(-c2cnn(C)c2)cnc1N | > 1000 |
| COc1cc(NC(=O)c2ccc(OC)c(C#Cc3cc(-c4cnn(C)c4)cnc3N)c2)cc(OC)c1 | 263 |
| COc1cc(NC(=O)c2ccc(C(F)(F)F)c(C#Cc3cc(-c4cnn(C)c4)cnc3N)c2)cc(OC)c1 | > 1000 |
| COc1ccccc1NC(=O)c1ccc(C)c(C#Cc2cc(-c3cnn(C)c3)cnc2N)c1 | 20.2 |
| Cc1ccc(C(=O)Nc2ccccc2)cc1C#Cc1cc(-c2cnn(C)c2)cnc1N | 6.5 |
| CNC(=O)c1cnc(N)c(C#Cc2cc(C(=O)Nc3cc(OC)cc(OC)c3)ccc2C)c1 | 8.1 |
| COc1cc(NC(=O)c2ccc(C)c(C#Cc3cccnc3N)c2)cc(OC)c1 | 28.5 |
| Cc1ccc(C(=O)Nc2cccc(C(F)(F)F)c2)cc1C#Cc1cc(-c2cnn(C)c2)cnc1N | 2.4 |
| Cc1ccc(C(=O)Nc2cccc(Cl)c2)cc1C#Cc1cc(-c2cnn(C)c2)cnc1N | 1.3 |
| COc1cc(NC(=O)c2ccc(Cl)c(C#Cc3cc(-c4cnn(C)c4)cnc3N)c2)cc(OC)c1 | 6.5 |
| COC(=O)c1cnc(N)c(C#Cc2cc(C(=O)Nc3cc(OC)cc(OC)c3)ccc2C)c1 | 5.5 |
| Cc1ccc(C(=O)Nc2ccc(C(F)(F)F)cc2)cc1C#Cc1cc(-c2cnn(C)c2)cnc1N | 3 |
| COc1cc(NC(=O)c2ccc(C)c(C#Cc3cnc4cccnn34)c2)cc(OC)c1 | 25.1 |
| Cc1ccc(C(=O)N(C)c2ccc(Cl)cc2)cc1C#Cc1cc(-c2cnn(C)c2)cnc1N | > 1000 |
| COc1cc(NC(=O)c2cccc(C#Cc3cc(-c4cnn(C)c4)cnc3N)c2)cc(OC)c1 | 16.1 |
| COc1cc(NC(=O)c2ccc(C(C)C)c(C#Cc3cc(-c4cnn(C)c4)cnc3N)c2)cc(OC)c1 | > 1000 |
| Cc1ccc(NC(=O)c2ccc(Cl)cc2)cc1C#Cc1cc(-c2cnn(C)c2)cnc1N | 7.2 |
| Cc1ccc(C(=O)Nc2ccc(Cl)cc2Cl)cc1C#Cc1cc(-c2cnn(C)c2)cnc1N | 5.9 |
| COc1cc(NC(=O)c2ccc(C)c(C#Cc3cc(-c4cnn(C)c4)cnc3N)c2)cc(OC)c1 | 2.6 |
| Cc1ccc(CNc2ccc(Cl)cc2)cc1C#Cc1cc(-c2cnn(C)c2)cnc1N | > 1000 |
| Cc1ccc(C(=O)Nc2ccc(Cl)c(Cl)c2)cc1C#Cc1cc(-c2cnn(C)c2)cnc1N | 10.8 |
| Cc1ccc(C(=O)Nc2ccccc2Cl)cc1C#Cc1cc(-c2cnn(C)c2)cnc1N | 318 |
| COc1ccc(NC(=O)c2ccc(C)c(C#Cc3cc(-c4cnn(C)c4)cnc3N)c2)cc1 | 1.4 |

biological target: Fibroblast growth factor receptor 1 (Homo sapiens, UniProt P11362); assay: Inhibition of recombinant human N-terminal GST-tagged FGFR1 (456 to 765 residues) expressed in baculovirus infected Sf21 insect cells using poly (Glu, Tyr)4:1 as substrate measured after 1 hr by ELISA; details: not given
Sequence (P11362 whole entry, the tested form may be a part): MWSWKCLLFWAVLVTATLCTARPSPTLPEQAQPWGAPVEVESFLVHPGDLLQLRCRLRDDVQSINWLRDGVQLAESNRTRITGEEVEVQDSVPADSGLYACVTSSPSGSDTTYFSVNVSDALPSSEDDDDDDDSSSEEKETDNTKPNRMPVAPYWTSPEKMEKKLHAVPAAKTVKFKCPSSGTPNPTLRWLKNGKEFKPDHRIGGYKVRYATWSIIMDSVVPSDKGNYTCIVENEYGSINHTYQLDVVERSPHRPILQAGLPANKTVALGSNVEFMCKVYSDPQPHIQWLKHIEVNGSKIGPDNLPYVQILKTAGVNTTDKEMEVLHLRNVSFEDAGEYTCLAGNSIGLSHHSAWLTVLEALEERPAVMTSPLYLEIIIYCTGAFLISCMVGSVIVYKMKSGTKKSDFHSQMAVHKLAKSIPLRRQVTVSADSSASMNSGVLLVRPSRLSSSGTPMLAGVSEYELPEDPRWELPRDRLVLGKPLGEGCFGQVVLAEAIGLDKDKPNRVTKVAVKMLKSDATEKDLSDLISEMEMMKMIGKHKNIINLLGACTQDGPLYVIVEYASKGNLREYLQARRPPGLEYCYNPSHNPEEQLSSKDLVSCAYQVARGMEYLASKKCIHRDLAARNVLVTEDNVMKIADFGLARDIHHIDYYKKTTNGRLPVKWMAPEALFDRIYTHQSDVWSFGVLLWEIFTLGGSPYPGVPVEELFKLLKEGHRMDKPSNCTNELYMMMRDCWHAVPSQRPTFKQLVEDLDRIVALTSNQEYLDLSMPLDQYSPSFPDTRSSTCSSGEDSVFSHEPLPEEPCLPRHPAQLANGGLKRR
Procedure, shortened: (§1)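 Recombinant kinase was incubated with compound in reaction buffer containing 5 μM ATP, in wells precoated with poly(Glu,Tyr) 4:1, for 1 h at 37 °C. Phosphorylation was detected by ELISA.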

| SMILES | IC50 [nM] |
| --- | --- |
| COc1cc(NC(=O)c2ccc(C)c(C#Cc3cncc4ccccc34)c2)cc(OC)c1 | > 1000 |

biological target: Fibroblast growth factor receptor 2 (Homo sapiens, UniProt P21802); assay: Inhibition of recombinant human N-terminal His6-tagged FGFR2 (456 to 770 residues) expressed in baculovirus infected Sf21 insect cells using poly (Glu, Tyr)4:1 as substrate measured after 1 hr by ELISA; details: not given; procedure, shortened: as §1
Sequence (P21802 whole entry, the tested form may be a part): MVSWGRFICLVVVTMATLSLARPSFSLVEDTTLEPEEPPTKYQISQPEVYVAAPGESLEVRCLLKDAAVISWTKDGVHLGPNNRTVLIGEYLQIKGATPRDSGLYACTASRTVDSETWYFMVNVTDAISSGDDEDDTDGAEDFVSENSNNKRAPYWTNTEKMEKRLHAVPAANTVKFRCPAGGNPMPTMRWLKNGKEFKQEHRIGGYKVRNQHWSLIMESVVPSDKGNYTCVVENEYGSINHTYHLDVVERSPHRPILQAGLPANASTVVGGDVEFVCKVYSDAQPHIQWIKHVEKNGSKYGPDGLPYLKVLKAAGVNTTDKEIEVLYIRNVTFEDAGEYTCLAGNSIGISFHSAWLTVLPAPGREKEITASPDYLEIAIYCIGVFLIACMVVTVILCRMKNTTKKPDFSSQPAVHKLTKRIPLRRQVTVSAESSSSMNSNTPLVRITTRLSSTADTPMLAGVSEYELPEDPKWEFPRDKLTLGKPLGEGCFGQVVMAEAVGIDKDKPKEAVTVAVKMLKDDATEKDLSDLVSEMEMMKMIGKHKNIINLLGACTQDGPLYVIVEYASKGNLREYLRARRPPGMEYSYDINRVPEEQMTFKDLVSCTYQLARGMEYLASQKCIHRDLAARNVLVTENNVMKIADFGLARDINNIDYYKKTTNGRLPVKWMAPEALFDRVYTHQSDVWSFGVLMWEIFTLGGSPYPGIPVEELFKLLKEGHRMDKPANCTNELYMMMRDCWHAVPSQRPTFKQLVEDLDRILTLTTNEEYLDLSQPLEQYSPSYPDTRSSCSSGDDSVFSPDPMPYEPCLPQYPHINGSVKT

| SMILES | IC50 [nM] |
| --- | --- |
| COc1cc(NC(=O)c2ccc(C)c(C#Cc3cncc4ccccc34)c2)cc(OC)c1 | > 1000 |

biological target: Fibroblast growth factor receptor 3 (Homo sapiens, UniProt P22607); assay: Inhibition of recombinant human N-terminal His6-tagged FGFR3 (447 to 761 residues) expressed in baculovirus infected Sf21 insect cells using poly (Glu, Tyr)4:1 as substrate measured after 1 hr by ELISA; details: not given; procedure, shortened: as §1
Sequence (P22607 whole entry, the tested form may be a part): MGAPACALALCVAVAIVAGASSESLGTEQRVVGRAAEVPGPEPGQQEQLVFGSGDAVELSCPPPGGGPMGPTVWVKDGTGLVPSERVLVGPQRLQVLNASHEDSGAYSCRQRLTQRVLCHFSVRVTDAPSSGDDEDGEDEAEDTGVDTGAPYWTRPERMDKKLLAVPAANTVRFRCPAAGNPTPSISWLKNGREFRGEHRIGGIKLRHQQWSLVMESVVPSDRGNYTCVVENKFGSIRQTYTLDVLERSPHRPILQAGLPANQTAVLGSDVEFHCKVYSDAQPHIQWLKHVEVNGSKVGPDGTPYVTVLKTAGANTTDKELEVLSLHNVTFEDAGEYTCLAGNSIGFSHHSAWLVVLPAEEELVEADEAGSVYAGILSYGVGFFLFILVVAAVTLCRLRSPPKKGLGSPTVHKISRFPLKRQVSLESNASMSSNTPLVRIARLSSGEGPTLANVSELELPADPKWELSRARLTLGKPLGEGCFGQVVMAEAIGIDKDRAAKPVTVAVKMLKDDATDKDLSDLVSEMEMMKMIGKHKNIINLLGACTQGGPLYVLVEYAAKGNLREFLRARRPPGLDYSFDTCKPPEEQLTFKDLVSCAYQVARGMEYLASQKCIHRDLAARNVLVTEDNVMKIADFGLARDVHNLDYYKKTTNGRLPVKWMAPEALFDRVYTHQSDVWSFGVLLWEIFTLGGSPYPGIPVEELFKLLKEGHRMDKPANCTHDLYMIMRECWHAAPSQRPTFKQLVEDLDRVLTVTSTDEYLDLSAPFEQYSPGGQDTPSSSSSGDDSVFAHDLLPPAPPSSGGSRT

| SMILES | IC50 [nM] |
| --- | --- |
| COc1cc(NC(=O)c2ccc(C)c(C#Cc3cncc4ccccc34)c2)cc(OC)c1 | > 1000 |

biological target: Fibroblast growth factor receptor 4 (Homo sapiens, UniProt P22455); assay: Inhibition of recombinant human N-terminal His6-tagged FGFR4 (442 to 755 residues) expressed in baculovirus infected Sf21 insect cells using poly (Glu, Tyr)4:1 as substrate measured after 1 hr by ELISA; details: not given
Sequence (P22455 whole entry, the tested form may be a part): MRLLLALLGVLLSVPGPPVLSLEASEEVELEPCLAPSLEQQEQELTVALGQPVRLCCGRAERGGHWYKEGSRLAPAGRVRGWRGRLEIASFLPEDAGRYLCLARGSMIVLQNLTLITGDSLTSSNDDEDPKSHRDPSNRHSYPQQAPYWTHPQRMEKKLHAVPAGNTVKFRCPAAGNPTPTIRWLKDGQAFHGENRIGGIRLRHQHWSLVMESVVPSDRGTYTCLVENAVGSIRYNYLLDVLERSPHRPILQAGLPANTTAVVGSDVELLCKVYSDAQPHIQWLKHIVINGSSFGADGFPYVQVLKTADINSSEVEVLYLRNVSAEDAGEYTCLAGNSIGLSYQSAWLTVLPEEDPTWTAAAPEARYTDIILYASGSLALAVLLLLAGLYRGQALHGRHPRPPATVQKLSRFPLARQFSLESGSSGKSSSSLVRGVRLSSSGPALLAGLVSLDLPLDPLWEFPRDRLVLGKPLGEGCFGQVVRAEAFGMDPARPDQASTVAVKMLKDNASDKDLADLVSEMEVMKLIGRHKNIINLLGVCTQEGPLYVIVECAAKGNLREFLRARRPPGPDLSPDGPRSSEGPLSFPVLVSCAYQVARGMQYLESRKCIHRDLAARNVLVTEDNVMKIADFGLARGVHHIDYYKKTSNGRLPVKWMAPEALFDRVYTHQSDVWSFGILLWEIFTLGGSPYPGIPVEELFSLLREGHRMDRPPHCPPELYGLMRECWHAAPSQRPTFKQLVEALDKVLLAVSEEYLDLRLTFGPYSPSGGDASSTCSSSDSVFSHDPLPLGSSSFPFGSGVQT
Procedure, shortened: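 ELISA kinase assay: recombinant kinase added to wells precoated with poly(Glu,Tyr)4:1 and incubated with compound in reaction buffer containing 5 μM ATP, 37 °C for 1 h; wells then washed before antibody detection.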

| SMILES | IC50 [nM] |
| --- | --- |
| COc1cc(NC(=O)c2ccc(C)c(C#Cc3cncc4ccccc34)c2)cc(OC)c1 | > 1000 |

system: RAW264.7; assay: Antiinflammatory activity in mouse RAW264.7 cells assessed as reduction in LPS-induced TNFalpha release measured after 24 hrs by ELISA; type: functional, cell-based; details: RAW264.7, 24 h
Procedure, shortened: (§2)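 RAW264.7 cells in DMEM with 10% FBS and 0.125% DMSO were incubated with compound, then primed with LPS 1 μg/mL for 24 h. Supernatant TNF-α and IL-6 measured by mouse ELISA. IC50 from log(inhibitor) versus normalized response nonlinear fit.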

| SMILES | IC50 [nM] |
| --- | --- |
| FC(F)(F)c1ccc(CNc2ccc(Cc3c[nH]c4ncc(Cl)cc34)cn2)cn1 [PEXIDARTINIB] | 400 |

system: RAW264.7; assay: Antiinflammatory activity in mouse RAW264.7 cells assessed as reduction in LPS-induced IL6 release measured after 24 hrs by ELISA; type: functional, cell-based; details: RAW264.7, 24 h; procedure, shortened: as §2

| SMILES | IC50 [nM] |
| --- | --- |
| FC(F)(F)c1ccc(CNc2ccc(Cc3c[nH]c4ncc(Cl)cc34)cn2)cn1 [PEXIDARTINIB] | 430 |

system: not listed separately; assay: Cytotoxicity against mouse RAW264.7 cells assessed as reduction in cell viability measured after 24 hrs by CCK8 assay; type: cell-based; details: not given
Procedure, shortened: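 RAW264.7 cells were seeded in triplicate in DMEM and exposed to compound for 24 h. CCK-8 was added, incubated 1 h, and absorbance read at 450 nm with 570 nm reference. CC50 from log(inhibitor) versus normalized response nonlinear fit.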

| SMILES | CC50 at 24 h [nM] |
| --- | --- |
| FC(F)(F)c1ccc(CNc2ccc(Cc3c[nH]c4ncc(Cl)cc34)cn2)cn1 [PEXIDARTINIB] | 20500 |
